# The source made the active and inactive calls. The calls are words filed in the database; no cut-off is given here.
# How the values were obtained:
# [1] = target: T1, Sodium- and chloride-dependent glycine transporter 1 (Homo sapiens, UniProt P48067); assay: Displacement of [3H]N-Methyl-SSR504734 from human GlyT1c expressed in cell membranes incubated for 1 hr by liquid scintillation spectrometry
# T1 sequence (P48067 whole entry): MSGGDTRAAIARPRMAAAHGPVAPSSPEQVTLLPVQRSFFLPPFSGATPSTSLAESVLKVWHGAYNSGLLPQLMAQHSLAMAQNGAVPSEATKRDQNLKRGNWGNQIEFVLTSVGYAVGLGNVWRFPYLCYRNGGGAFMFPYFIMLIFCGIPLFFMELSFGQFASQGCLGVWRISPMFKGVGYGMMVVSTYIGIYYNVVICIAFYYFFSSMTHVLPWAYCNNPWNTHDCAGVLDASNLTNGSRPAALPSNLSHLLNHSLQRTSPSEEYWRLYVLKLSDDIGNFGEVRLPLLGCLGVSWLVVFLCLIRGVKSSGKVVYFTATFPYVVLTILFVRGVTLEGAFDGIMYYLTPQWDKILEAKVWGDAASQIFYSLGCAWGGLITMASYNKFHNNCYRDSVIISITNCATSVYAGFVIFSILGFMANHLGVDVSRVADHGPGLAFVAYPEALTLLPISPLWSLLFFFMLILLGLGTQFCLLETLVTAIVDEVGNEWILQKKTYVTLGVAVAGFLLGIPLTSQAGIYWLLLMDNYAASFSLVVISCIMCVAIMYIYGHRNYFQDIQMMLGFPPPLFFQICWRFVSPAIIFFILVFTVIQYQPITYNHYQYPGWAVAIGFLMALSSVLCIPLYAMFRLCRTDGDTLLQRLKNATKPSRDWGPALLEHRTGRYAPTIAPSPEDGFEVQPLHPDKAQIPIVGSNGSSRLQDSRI
# [2] = Clearance in rat liver microsomes at 0.5 uM incubated up to 30 mins in presence of NADPH by LC-MS/MS method; assay type: ADME, microsome; conditions: read-out: CLH
# [3] = Clearance in human liver microsomes at 0.5 uM incubated up to 30 mins in presence of NADPH by LC-MS/MS method; assay type: ADME, microsome; conditions: read-out: CLH
# [4] = Oral bioavailability in Sprague-Dawley rat at measured after 8 to 24 hrs by LC-MS/MS method; assay type: ADME, organism-based; conditions: in vivo
# [5] = fCmax in Sprague-Dawley rat brain at 2 mg/kg, ip measured after 8 to 24 hrs by LC-MS/MS method; assay type: ADME, organism-based; conditions: in vivo
# [6] = Oral bioavailability in dog; assay type: ADME, organism-based, Canis lupus familiaris; conditions: in vivo
# [7] = Solubility in water; assay type: physicochemical
# [8] = Permeability in MDCK2-MDR1 cells at 1 uM incubated fro 1 hr by LC-MS/MS method; assay type: ADME, cell-based, Canis lupus familiaris; conditions: dog, MDCK-MDR1; read-out: permeability
# [9] = tested on: Mus musculus; assay: In-vivo binding affinity to GlyT1 in mouse assessed as target occupancy in forebrains dosed intraperitoneally using [3H]N-methyl-SSR504734 as radioligand after 1 hr by liquid scintillation counting method; assay type: functional; conditions: ip
# Summary of the method: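 Mice dosed i.p. at several doses; forebrain homogenates then tested ex vivo for binding of a GlyT1 radioligand to give target occupancy, with ED50 for 50% occupancy estimated across the dose range.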
# [10] = target: T2, Sodium- and chloride-dependent glycine transporter 1 (Homo sapiens) (UniProt P48067); assay: Inhibition of GlyT1c (unknown origin) expressed in Xenopus laevis oocytes clamped at -60 mV assessed as reduction in 10 uM glycine-induced membrane currents at 300 nM pre-treated with glycine for 1 min followed by compound dosing for 3 mins by two-electrode voltage clamp assay; assay type: cell-based
# T2 sequence (whole entry): T1 sequence (P48067 whole entry)
# Summary of the method: (§1)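 Oocytes expressing GlyT1c were stimulated with 10 µM or 3000 µM glycine to evoke transporter current. Compound at 300 nM was added to the glycine solution, and % inhibition of the current was calculated. Mode of inhibition was judged by comparing inhibition at the two glycine levels. Data are mean ± SD, N>4 oocytes.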
# [11] = target: T2, Sodium- and chloride-dependent glycine transporter 1 (Homo sapiens); assay: Inhibition of GlyT1c (unknown origin) expressed in Xenopus laevis oocytes clamped at -60 mV assessed as reduction in 3000 uM glycine-induced membrane currents at 300 nM pre-treated with glycine for 1 min followed by compound dosing for 3 mins by two-electrode voltage clamp assay; assay type: cell-based; summary of the method: as §1
# [12] = tested on: Mus musculus; assay: Reversal of L687,414-induced hyperlocomotion in mouse at 0.3 to 3 mg/kg, ip dosed 120 mins before test followed by L687,414 dosing for 15 mins before test and measured after 60 mins by Wilcoxon-Mann-Whitney test; assay type: functional
# Summary of the method: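 Non-habituated mice received test agent (0.3, 1.0, 3.0 mg/kg) or vehicle i.p. 120 min before test, then 50 mg/kg L-687,414 or vehicle i.p. 15 min before test; locomotor activity recorded for 60 min; n=8 mice per group, mean ± SEM; Mann-Whitney and Dunn's multiple comparisons tests.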
# [13] = Efflux ratio in MDCK2-MDR1 cells at 1 uM incubated fro 1 hr by LC-MS/MS method; assay type: ADME, cell-based, Canis lupus familiaris; conditions: dog, MDCK-MDR1
# [14] = target: Voltage-gated inwardly rectifying potassium channel KCNH2 (Homo sapiens, UniProt Q12809); assay: Inhibition of human ERG
# Sequence of Voltage-gated inwardly rectifying potassium channel KCNH2 (Q12809 whole entry): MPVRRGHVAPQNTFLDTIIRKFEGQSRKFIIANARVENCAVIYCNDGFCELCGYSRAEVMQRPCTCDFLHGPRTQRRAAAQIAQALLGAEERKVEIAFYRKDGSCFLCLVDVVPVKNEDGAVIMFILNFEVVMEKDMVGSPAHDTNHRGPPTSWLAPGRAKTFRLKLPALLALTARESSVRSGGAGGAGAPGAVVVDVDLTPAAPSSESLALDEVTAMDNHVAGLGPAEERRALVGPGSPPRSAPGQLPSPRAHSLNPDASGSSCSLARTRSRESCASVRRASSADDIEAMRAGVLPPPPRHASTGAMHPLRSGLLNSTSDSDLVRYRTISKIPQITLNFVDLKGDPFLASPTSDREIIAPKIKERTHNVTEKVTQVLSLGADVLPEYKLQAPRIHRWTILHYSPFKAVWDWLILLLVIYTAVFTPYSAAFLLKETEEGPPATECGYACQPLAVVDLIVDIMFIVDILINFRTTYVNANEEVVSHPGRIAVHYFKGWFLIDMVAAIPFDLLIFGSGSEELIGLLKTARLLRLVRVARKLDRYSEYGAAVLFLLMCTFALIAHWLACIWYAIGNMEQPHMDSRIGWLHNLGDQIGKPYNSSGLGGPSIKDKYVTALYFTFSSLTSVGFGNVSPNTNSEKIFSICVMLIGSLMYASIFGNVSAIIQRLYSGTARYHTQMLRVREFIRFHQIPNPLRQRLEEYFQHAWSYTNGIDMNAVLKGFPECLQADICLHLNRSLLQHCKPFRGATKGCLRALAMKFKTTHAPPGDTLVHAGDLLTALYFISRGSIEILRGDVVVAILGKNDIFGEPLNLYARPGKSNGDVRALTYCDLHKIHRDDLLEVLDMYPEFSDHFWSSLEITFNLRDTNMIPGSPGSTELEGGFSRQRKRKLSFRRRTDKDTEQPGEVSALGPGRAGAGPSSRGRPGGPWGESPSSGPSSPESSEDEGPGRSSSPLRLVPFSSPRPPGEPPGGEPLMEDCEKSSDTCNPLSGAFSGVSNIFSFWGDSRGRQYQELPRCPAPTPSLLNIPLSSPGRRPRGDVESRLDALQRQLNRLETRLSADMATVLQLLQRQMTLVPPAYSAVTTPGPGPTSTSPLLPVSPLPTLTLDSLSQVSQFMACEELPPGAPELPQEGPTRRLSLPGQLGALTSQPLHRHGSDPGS
# [15] = Drug level in Sprague-Dawley rat brain at 0.2 mg/kg, ip measured after 8 to 24 hrs by LC-MS/MS method; assay type: ADME, organism-based; conditions: in vivo, read-out: Drug uptake
# [16] = target: T2, Sodium- and chloride-dependent glycine transporter 1 (Homo sapiens); assay: Non-competitive inhibition of GlyT1c (unknown origin) expressed in Xenopus laevis oocytes clamped at -60 mV assessed as reduction in glycine-induced membrane currents at 300 nM pre-treated with glycine for 1 min followed by compound dosing for 3 mins by two-electrode voltage clamp assay; assay type: cell-based; summary of the method: as §1
SMILES,Ki [1],microsomal CLint at 0.5 µM [2],microsomal CLint at 0.5 µM [3],bioavailability [4],fCmax [5],bioavailability [6],solubility [7],"Papp at 1 h, 1 µM [8]",ED50 [9],inhibition [10],inhibition [11],ED50 [12],inhibition [12],"efflux ratio at 1 h, 1 µM [13]",IC50 [14],concentration [15],inhibition [16]
Cn1cnc(S(=O)(=O)NCCOc2ccc3c(c2)[C@@H](Cc2ccccc2)[C@@H](N2CCC2)CC3)c1,0.8 nM,55 µL/min/mg,10 µL/min/mg,17%,2 nM,75%,> 1000 µg/mL,22 ×10⁻⁶ cm/s,1.4 mg/kg,97%,39%,0.8 mg/kg,Dose-dependent effect,12,15000 nM,–,–
O=S(=O)(CC1CC1)NC1CN(c2ccc3c(c2)[C@@H](Cc2ccccc2)[C@@H](N2CCC2)CC3)C1,0.9 nM,85 µL/min/mg,< 23 µL/min/mg,–,18.7 nM,–,–,–,0.2 mg/kg,–,–,–,–,1.7,4400 nM,0.9 nM,–
C[C@H](Oc1ccc(S(C)(=O)=O)cc1C(=O)N1CCN(c2ncc(C(F)(F)F)cc2F)CC1)C(F)(F)F [BITOPERTIN],47 nM,–,–,–,–,–,–,–,–,67%,95%,–,–,–,–,–,Active

# Source: ChEMBL document CHEMBL4145681, “Discovery of Novel Aminotetralines and Aminochromanes as Selective and Competitive Glycine Transporter 1 (GlyT1) Inhibitors” (J Med Chem, 2018)
